Measured values reported in ChEMBL document CHEMBL3352188, “Synthesis, antimicrobial and molecular docking studies of enantiomerically pure N-alkylated β-amino alcohols from phenylpropanolamines” (2014).
In brackets after ≈: the same amount, converted by molar mass. Activity calls are given as the source filed them. The calls are words filed in the database; no cut-off is given here.

Assays:
Malassezia pachydermatis [1] = experiment: Antimicrobial activity against Malassezia pachydermatis at 1 mg/disc after 24 hrs by disc diffusion assay; type: functional
Klebsiella aerogenes [2] = experiment: Antimicrobial activity against Enterobacter aerogenes MTCC 111 at 1 mg/disc after 24 hrs by disc diffusion assay; type: functional
In short: (§1)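 Disc diffusion on Mueller Hinton agar. Inoculum was grown in MHB for 24 h at 37 °C, swabbed onto the plates and dried for 10 min. Discs with 1 mg compound were left 30 min at room temperature for diffusion, then incubated at 37 °C for 24 h. Inhibition zone was read in mm; run twice. Solvent was the negative control, streptomycin the positive control.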

Salmonella typhimurium [3] = experiment: Antimicrobial activity against Salmonella typhimurium MTCC 1251 at 1 mg/disc after 24 hrs by disc diffusion assay; type: functional, Salmonella enterica subsp. enterica serovar Typhimurium; in short: as §1
Klebsiella pneumoniae [4] = experiment: Antimicrobial activity against Klebsiella pneumoniae MTCC 109 at 1 mg/disc after 24 hrs by disc diffusion assay; type: functional; in short: as §1
Pseudomonas aeruginosa [5] = experiment: Antimicrobial activity against Pseudomonas aeruginosa MTCC 741 at 1 mg/disc after 24 hrs by disc diffusion assay; type: functional; in short: as §1
Candida albicans [6] = experiment: Antimicrobial activity against Candida albicans MTCC 227 at 1 mg/disc after 24 hrs by disc diffusion assay; type: functional
Shigella flexneri [7] = experiment: Antimicrobial activity against Shigella flexneri MTCC 1457 at 1 mg/disc after 24 hrs by disc diffusion assay; type: functional; in short: as §1
[8] = tested on: Salmonella enterica subsp. enterica serovar Paratyphi B; experiment: Antimicrobial activity against Salmonella paratyphi B at 1 mg/disc after 24 hrs by disc diffusion assay; type: functional; in short: as §1
Proteus vulgaris [9] = experiment: Antimicrobial activity against Proteus vulgaris MTCC 1771 at 1 mg/disc after 24 hrs by disc diffusion assay; type: functional; in short: as §1
Staphylococcus aureus [10] = experiment: Antimicrobial activity against […] Staphylococcus aureus MTCC 96 at 1 mg/disc after 24 hrs by disc diffusion assay; type: functional; in short: as §1
Staphylococcus aureus [11] = experiment: Antimicrobial activity against Staphylococcus aureus MTCC 96 at 1 mg/disc after 24 hrs by disc diffusion assay; type: functional; in short: as §1
Bacillus subtilis [12] = experiment: Antimicrobial activity against Bacillus subtilis MTCC 441 at 1 mg/disc after 24 hrs by disc diffusion assay; type: functional; in short: as §1
Micrococcus luteus [13] = experiment: Antimicrobial activity against Micrococcus luteus MTCC 106 at 1 mg/disc after 24 hrs by disc diffusion assay; type: functional; in short: as §1
Candida albicans [14] = experiment: Antimicrobial activity against Candida albicans MTCC 227 after 48 to 72 hrs by two fold dilution method; type: functional
In short: (§2)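 Yeast was grown in Sabouraud dextrose broth at 28 °C for 48 h and tested per CLSI reference methods. Two-fold serial dilutions from 1000 to 7.81 µg/mL, compound in DMSO (2%), in 96-well plates, incubated 48–72 h at 28 °C. MIC was the lowest concentration with no visible fungal growth. Ketoconazole was the positive control.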

Malassezia pachydermatis [15] = experiment: Antimicrobial activity against Malassezia pachydermatis after 48 to 72 hrs by two fold dilution method; type: functional; in short: as §2
Klebsiella pneumoniae [16] = experiment: Antimicrobial activity against Klebsiella pneumoniae MTCC 109 after 24 hrs by two fold dilution method; type: functional; conditions: MTCC 109, 24 h
In short: (§3)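 Broth two-fold serial dilution in 96-well plates from 1000 to 7.81 µg/mL, compound in DMSO (2%). Inoculum was grown in MHB for 24 h at 37 °C; plates were incubated 24 h at 37 °C. 5 µL of broth was spotted onto MHA; MIC was the lowest concentration with no visible growth on agar. Streptomycin was the positive control.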

Shigella flexneri [17] = experiment: Antimicrobial activity against Shigella flexneri MTCC 1457 after 24 hrs by two fold dilution method; type: functional; conditions: MTCC 1457, 24 h; in short: as §3
[18] = tested on: Salmonella enterica subsp. enterica serovar Paratyphi B; experiment: Antimicrobial activity against Salmonella paratyphi B after 24 hrs by two fold dilution method; type: functional; in short: as §3
Klebsiella aerogenes [19] = experiment: Antimicrobial activity against Enterobacter aerogenes MTCC 111 after 24 hrs by two fold dilution method; type: functional; conditions: MTCC 111, 24 h; in short: as §3
Bacillus subtilis [20] = experiment: Antimicrobial activity against Bacillus subtilis MTCC 441 after 24 hrs by two fold dilution method; type: functional; conditions: MTCC 441, 24 h; in short: as §3
Proteus vulgaris [21] = experiment: Antimicrobial activity against Proteus vulgaris MTCC 1771 after 24 hrs by two fold dilution method; type: functional; conditions: MTCC 1771, 24 h; in short: as §3
Staphylococcus aureus [22] = experiment: Antimicrobial activity against Staphylococcus aureus MTCC 96 after 24 hrs by two fold dilution method; type: functional; conditions: MTCC 96, 24 h; in short: as §3
Salmonella typhimurium [23] = experiment: Antimicrobial activity against Salmonella typhimurium MTCC 1251 after 24 hrs by two fold dilution method; type: functional, Salmonella enterica subsp. enterica serovar Typhimurium; conditions: Salmonella enterica, MTCC 1251, 24 h; in short: as §3
Micrococcus luteus [24] = experiment: Antimicrobial activity against Micrococcus luteus MTCC 106 after 24 hrs by two fold dilution method; type: functional; conditions: MTCC 106, 24 h; in short: as §3
Pseudomonas aeruginosa [25] = experiment: Antimicrobial activity against Pseudomonas aeruginosa MTCC 741 after 24 hrs by two fold dilution method; type: functional; conditions: MTCC 741, 24 h; in short: as §3
Staphylococcus aureus [26] = experiment: Antimicrobial activity against methicillin-resistant Staphylococcus aureus MTCC 96 after 24 hrs by two fold dilution method; type: functional; conditions: MTCC 96, 24 h; in short: as §3

SMILES	inhibition zone (IZ) (Malassezia pachydermatis [1])	inhibition zone (IZ) (Klebsiella aerogenes [2])	inhibition zone (IZ) (Salmonella typhimurium [3]) [mm]	inhibition zone (IZ) (Klebsiella pneumoniae [4])	inhibition zone (IZ) (Pseudomonas aeruginosa [5])	inhibition zone (IZ) (Candida albicans [6])	inhibition zone (IZ) (Shigella flexneri [7])	inhibition zone (IZ) [8]	inhibition zone (IZ) (Proteus vulgaris [9])	inhibition zone (IZ) (Staphylococcus aureus [10])	inhibition zone (IZ) (Staphylococcus aureus [11])	inhibition zone (IZ) (Bacillus subtilis [12])	inhibition zone (IZ) (Micrococcus luteus [13])	also measured
CC[C@H](C)N[C@H](C)[C@@H](O)c1ccccc1.Cl (mixture of isomers)	10 mm	inactive	10	inactive	10 mm	inactive	inactive	inactive	10 mm	inactive	inactive	inactive	10 mm	–
CC(=O)N1CCN(c2ccc(OCC3COC(Cn4ccnc4)(c4ccc(Cl)cc4Cl)O3)cc2)CC1 (configuration not stated) [KETOCONAZOLE]	26 mm	–	–	–	–	28 mm	–	–	–	–	–	–	–	MIC (Candida albicans [14]): 25 µg/mL (≈ 47 µM); MIC (Malassezia pachydermatis [15]): 25 µg/mL (≈ 47 µM)
CN[C@@H]1[C@H](O[C@H]2[C@H](O[C@H]3[C@H](O)[C@@H](O)[C@H](N=C(N)N)[C@@H](O)[C@@H]3N=C(N)N)O[C@@H](C)[C@]2(O)C=O)O[C@@H](CO)[C@H](O)[C@H]1O [STREPTOMYCIN]	–	22 mm	18	20 mm	30 mm	–	30 mm	30 mm	30 mm	30 mm	14 mm	30 mm	26 mm	MIC (Klebsiella pneumoniae [16]): 6.25 µg/mL (≈ 10.7 µM); MIC (Shigella flexneri [17]): 6.25 µg/mL (≈ 10.7 µM); MIC [18]: 62.5 µg/mL (≈ 107 µM); MIC (Klebsiella aerogenes [19]): 25 µg/mL (≈ 43 µM); MIC (Bacillus subtilis [20]): 6.25 µg/mL (≈ 10.7 µM); MIC (Proteus vulgaris [21]): 25 µg/mL (≈ 43 µM); MIC (Staphylococcus aureus [22]): 6.25 µg/mL (≈ 10.7 µM); MIC (Salmonella typhimurium [23]): 30 µg/mL (≈ 51.6 µM); MIC (Micrococcus luteus [24]): 6.25 µg/mL (≈ 10.7 µM); MIC (Pseudomonas aeruginosa [25]): 25 µg/mL (≈ 43 µM); MIC (Staphylococcus aureus [26]): 6.25 µg/mL (≈ 10.7 µM)
CC[C@@H](C)N[C@@H](C)[C@H](O)c1ccccc1.Cl (mixture of isomers)	inactive	inactive	10	inactive	inactive	inactive	inactive	10 mm	inactive	inactive	10 mm	inactive	inactive	–
